Results from ChEMBL document CHEMBL1268848, “Selenium-containing analogs of SAHA induce cytotoxicity in lung cancer cells” (Bioorg Med Chem Lett, 2010).
Activity calls are given as the source filed them. The rule behind the calls is not given here.

How the values were obtained:
A549 [1] = experiment: Cytotoxicity against human A549 cells by SRB assay; assay type: functional, cell-based
NCI-H2126 = experiment: Cytotoxicity against human NCI-H2126 by SRB assay; assay type: functional, cell-based
NCI-H226 = experiment: Cytotoxicity against human NCI-H226 by SRB assay; assay type: functional, cell-based
[2] = Cytotoxicity against human H441 by SRB assay; assay type: functional; settings: NCI-H441
NCI-H460 = experiment: Cytotoxicity against human NCI-H460 by SRB assay; assay type: functional, cell-based
Homo sapiens = organism: Homo sapiens; settings: at 5 µM
NCI-H1299 = experiment: Cytotoxicity against human NCI-H1299 by SRB assay; assay type: functional, cell-based
[3] = target: RAC-alpha serine/threonine-protein kinase (Homo sapiens) (UniProt P31749); experiment: Inhibition of AKT phosphorylation in human A549 at 5 uM after 24 hrs by Western blot analysis; assay type: functional
Chain of RAC-alpha serine/threonine-protein kinase (Homo sapiens) (P31749 whole entry): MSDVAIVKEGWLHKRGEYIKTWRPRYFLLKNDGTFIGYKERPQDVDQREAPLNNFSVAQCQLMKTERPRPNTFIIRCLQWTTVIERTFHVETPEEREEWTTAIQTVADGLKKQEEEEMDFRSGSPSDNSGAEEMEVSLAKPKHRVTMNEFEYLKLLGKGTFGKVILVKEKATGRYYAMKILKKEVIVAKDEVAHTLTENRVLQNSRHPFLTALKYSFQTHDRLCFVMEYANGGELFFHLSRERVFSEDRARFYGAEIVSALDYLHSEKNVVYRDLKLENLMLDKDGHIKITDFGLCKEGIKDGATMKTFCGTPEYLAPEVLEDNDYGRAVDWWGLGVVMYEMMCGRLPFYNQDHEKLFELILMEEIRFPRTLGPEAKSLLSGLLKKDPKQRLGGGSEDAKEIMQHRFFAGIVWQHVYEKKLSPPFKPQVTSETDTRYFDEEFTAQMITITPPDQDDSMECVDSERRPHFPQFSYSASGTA
Procedure, shortened: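 A549 cells treated 24 h with 5 μM compound, with DMSO controls. Lysed in Tris pH 7.4/NaCl/EDTA/EGTA/1% Triton X-100 buffer containing NaF, Na3VO4 and protease inhibitors, 10 min at 4°C, then cleared at 14,000 xg. 10 μg protein by BCA run on SDS-PAGE and blotted to PVDF. Probed with anti-pAKT and compared with pan-AKT.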

NCI-H23 = experiment: Cytotoxicity against human NCI-H23 by SRB assay; assay type: functional, cell-based
NCI-H522 = experiment: Cytotoxicity against human NCI-H522 by SRB assay; assay type: functional, cell-based
Procedure, shortened: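 SRB cytotoxicity assay after 24 h drug exposure. Cells grown in DMEM with 10% FBS and penicillin/streptomycin at 37 °C under 5% CO2. Compounds taken from 10 mM DMSO stocks and diluted in medium over 0.1–50 μM, final DMSO 0.2%, with DMSO-only controls. IC50 obtained by non-linear regression of dose-response curves.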

A549 [4] = experiment: Induction of autophagy in human A549 cells assessed as increase in LC3II after 3 hrs relative to control; assay type: functional, cell-based
Procedure, shortened: (§1)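 A549 cells given 5 μM compound, with DMSO-treated controls, and harvested at times from 0 to 24 h. Lysis buffer: 20 mM Tris pH 7.4, 150 mM NaCl, 1 mM EDTA/EGTA, 1% Triton X-100, NaF, Na3VO4 and protease inhibitors, 10 min at 4°C. 10 μg protein run on SDS-PAGE and immunoblotted for LC3B, with actin as loading reference.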

A549 [5] = experiment: Induction of autophagy in human A549 cells assessed as increase in LC3II after 24 hrs relative to control; assay type: functional, cell-based; procedure, shortened: as §1

Compound	IC50 (A549 [1])	IC50 (NCI-H2126)	IC50 (NCI-H226)	IC50 [2]	IC50 (NCI-H460)	inhibition (Homo sapiens)	IC50 (NCI-H1299)	inhibition [3]	IC50 (NCI-H23)	IC50 (NCI-H522)	Activity (A549 [4])	Activity (A549 [5])
N#C[Se]CCCCCC(=O)Nc1ccccc1	653 nM	928 nM	1050 nM	449 nM	1460 nM	Active	923 nM	Active	271 nM	779 nM	Active	Active
O=C(CCCCCCC(=O)Nc1ccccc1)NO [VORINOSTAT]	–	–	–	–	–	–	–	inactive	–	832 nM	inactive	–
O=C(CCCCC[Se][Se]CCCCCC(=O)Nc1ccccc1)Nc1ccccc1	370 nM	1090 nM	1730 nM	92 nM	2130 nM	Active	438 nM	Active	279 nM	188 nM	Active	Active
